ChEMBL document CHEMBL2380270, “Radiosynthesis and first evaluation in mice of [(18)F]NS14490 for molecular imaging of α7 nicotinic acetylcholine receptors” (Bioorg Med Chem, 2013)

Assays:
Heart [1] = experiment: Biodistribution in CD1 mouse heart at 200 to 300 kBq, iv measured at 60 mins by gamma counting analysis; assay type: ADME, organism-based; conditions: in vivo, 1 h
Method in brief: (§1)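 Female CD-1 mice, 200–300 kBq radiotracer given iv, n = 3 per time point. Animals anaesthetised for blood and urine sampling, then killed by cervical dislocation at 5, 15, 30 or 60 min p.i. Organs removed, weighed and gamma-counted; uptake expressed as % injected dose per g wet tissue.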

Mus musculus [2] = experiment: Biodistribution in CD1 mouse adrenal at 200 to 300 kBq, iv measured at 30 mins by gamma counting analysis; assay type: ADME, organism-based, Adrenal gland; conditions: in vivo, 0.5 h; method in brief: as §1
Zone of skin [3] = experiment: Biodistribution in CD1 mouse skin at 200 to 300 kBq, iv measured at 15 mins by gamma counting analysis; assay type: ADME, organism-based; conditions: in vivo, 0.25 h
Method in brief: (§2)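 Female CD-1 mice received 200–300 kBq [18F]radiotracer intravenously. Blood and urine were sampled under anaesthesia, then mice were killed by cervical dislocation at 5, 15, 30 or 60 min p.i. (n = 3; control at 60 min n = 7). Organs were removed and weighed, activity was gamma-counted, and uptake was expressed as % injected dose per g wet tissue.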

Femur [4] = experiment: Biodistribution in CD1 mouse femur at 200 to 300 kBq, iv measured at 60 mins by gamma counting analysis in presence of SSR180711; assay type: ADME, organism-based; conditions: in vivo, 1 h
Method in brief: (§3)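 Blocking study in female CD-1 mice, n = 7 per blocker, with a matching control group. SSR180711 or NS6740 given at 10 mg kg⁻¹ ip in 0.9% saline 10 min before iv radiotracer (200–300 kBq). Organs taken at 60 min p.i., weighed and gamma-counted; uptake as % ID per g wet weight. Compared with control by two-tailed independent Student's t test.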

Heart [5] = experiment: Biodistribution in CD1 mouse heart at 200 to 300 kBq, iv measured at 5 mins by gamma counting analysis; assay type: ADME, organism-based; conditions: in vivo; method in brief: as §1
Brain = experiment: Biodistribution in CD1 mouse brain at 200 to 300 kBq, iv measured at 15 mins by gamma counting analysis; assay type: ADME, organism-based; conditions: in vivo, 0.25 h; method in brief: as §1
Mus musculus [6] = experiment: Biodistribution in CD1 mouse adrenal at 200 to 300 kBq, iv measured at 5 mins by gamma counting analysis; assay type: ADME, organism-based, Adrenal gland; conditions: in vivo; method in brief: as §1
Urinary bladder [7] = experiment: Biodistribution in CD1 mouse bladder at 200 to 300 kBq, iv measured at 30 mins by gamma counting analysis; assay type: ADME, organism-based; conditions: in vivo, 0.5 h; method in brief: as §1
[8] = Biodistribution in CD1 mouse urine at 200 to 300 kBq, iv measured at 30 mins by gamma counting analysis; assay type: ADME, organism-based; conditions: in vivo, 0.5 h
Method in brief: (§4)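 Female CD-1 mice given 200–300 kBq tracer intravenously. Animals anaesthetised for blood and urine sampling, then killed by cervical dislocation at 5, 15, 30 or 60 min (n = 3 per time; n = 7 at 60 min). Organs removed and weighed, activity gamma-counted, expressed as % injected dose per g wet weight. Blocking arm: 10 mg/kg i.p. in 0.9% saline, 10 min before tracer; two-tailed unpaired t test versus control.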

Mus musculus [9] = experiment: Biodistribution in CD1 mouse adrenal at 200 to 300 kBq, iv measured at 60 mins by gamma counting analysis; assay type: ADME, organism-based, Adrenal gland; conditions: in vivo, 1 h; method in brief: as §1
Spleen [10] = experiment: Biodistribution in CD1 mouse spleen at 200 to 300 kBq, iv measured at 15 mins by gamma counting analysis; assay type: ADME, organism-based; conditions: in vivo, 0.25 h; method in brief: as §2
Kidney [11] = experiment: Biodistribution in CD1 mouse kidney at 200 to 300 kBq, iv measured at 60 mins by gamma counting analysis; assay type: ADME, organism-based; conditions: in vivo, 1 h; method in brief: as §1
Liver [12] = experiment: Biodistribution in CD1 mouse liver at 200 to 300 kBq, iv measured at 5 mins by gamma counting analysis; assay type: ADME, organism-based; conditions: in vivo; method in brief: as §2
Spleen [13] = experiment: Biodistribution in CD1 mouse spleen at 200 to 300 kBq, iv measured at 60 mins by gamma counting analysis in presence of SSR180711; assay type: ADME, organism-based; conditions: in vivo, 1 h
Method in brief: (§5)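 Blocking design in female CD-1 mice, n = 7 per group. The blocker was given at 10 mg kg^-1 i.p. in 0.9% saline 10 min before i.v. 200–300 kBq [18F]radiotracer. Mice were killed at 60 min p.i. and organs weighed and gamma-counted as % ID per g wet weight. Blocked groups were compared with controls by two-tailed independent Student's t test.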

Urinary bladder [14] = experiment: Biodistribution in CD1 mouse bladder at 200 to 300 kBq, iv measured at 60 mins by gamma counting analysis; assay type: ADME, organism-based; conditions: in vivo, 1 h; method in brief: as §1
Zone of skin [15] = experiment: Biodistribution in CD1 mouse skin at 200 to 300 kBq, iv measured at 60 mins by gamma counting analysis; assay type: ADME, organism-based; conditions: in vivo, 1 h; method in brief: as §2
Mus musculus [16] = experiment: Biodistribution in CD1 mouse small intestine at 200 to 300 kBq, iv measured at 60 mins by gamma counting analysis in presence of SSR180711; assay type: ADME, organism-based; conditions: in vivo, 1 h; method in brief: as §5
Mus musculus [17] = experiment: Biodistribution in CD1 mouse small intestine at 200 to 300 kBq, iv measured at 5 mins by gamma counting analysis; assay type: ADME, organism-based; conditions: in vivo; method in brief: as §2
Muscle tissue = experiment: Biodistribution in CD1 mouse muscle at 200 to 300 kBq, iv measured at 30 mins by gamma counting analysis; assay type: ADME, organism-based; conditions: in vivo, 0.5 h; method in brief: as §2
Lung [18] = experiment: Biodistribution in CD1 mouse lung at 200 to 300 kBq, iv measured at 5 mins by gamma counting analysis; assay type: ADME, organism-based; conditions: in vivo; method in brief: as §2
Liver [19] = experiment: Biodistribution in CD1 mouse liver at 200 to 300 kBq, iv measured at 60 mins by gamma counting analysis; assay type: ADME, organism-based; conditions: in vivo, 1 h; method in brief: as §2
Liver [20] = experiment: Biodistribution in CD1 mouse liver at 200 to 300 kBq, iv measured at 15 mins by gamma counting analysis; assay type: ADME, organism-based; conditions: in vivo, 0.25 h; method in brief: as §2
Spleen [21] = experiment: Biodistribution in CD1 mouse spleen at 200 to 300 kBq, iv measured at 30 mins by gamma counting analysis; assay type: ADME, organism-based; conditions: in vivo, 0.5 h; method in brief: as §2
Lung [22] = experiment: Biodistribution in CD1 mouse lung at 200 to 300 kBq, iv measured at 15 mins by gamma counting analysis; assay type: ADME, organism-based; conditions: in vivo, 0.25 h; method in brief: as §2
Pancreas [23] = experiment: Biodistribution in CD1 mouse pancreas at 200 to 300 kBq, iv measured at 60 mins by gamma counting analysis in presence of SSR180711; assay type: ADME, organism-based; conditions: in vivo, 1 h; method in brief: as §5
Mus musculus [24] = experiment: Biodistribution in CD1 mouse large intestine at 200 to 300 kBq, iv measured at 5 mins by gamma counting analysis; assay type: ADME, organism-based; conditions: in vivo; method in brief: as §1
Liver [25] = experiment: Biodistribution in CD1 mouse liver at 200 to 300 kBq, iv measured at 30 mins by gamma counting analysis; assay type: ADME, organism-based; conditions: in vivo, 0.5 h; method in brief: as §2
Femur [26] = experiment: Biodistribution in CD1 mouse femur at 200 to 300 kBq, iv measured at 5 mins by gamma counting analysis; assay type: ADME, organism-based; conditions: in vivo; method in brief: as §1
[27] = Biodistribution in CD1 mouse urine at 200 to 300 kBq, iv measured at 60 mins by gamma counting analysis; assay type: ADME, organism-based; conditions: in vivo, 1 h; method in brief: as §4
Pancreas [28] = experiment: Biodistribution in CD1 mouse pancreas at 200 to 300 kBq, iv measured at 30 mins by gamma counting analysis; assay type: ADME, organism-based; conditions: in vivo, 0.5 h; method in brief: as §2
Mus musculus [29] = experiment: Biodistribution in CD1 mouse large intestine at 200 to 300 kBq, iv measured at 60 mins by gamma counting analysis; assay type: ADME, organism-based; conditions: in vivo, 1 h; method in brief: as §1
Kidney [30] = experiment: Biodistribution in CD1 mouse kidney at 200 to 300 kBq, iv measured at 15 mins by gamma counting analysis; assay type: ADME, organism-based; conditions: in vivo, 0.25 h; method in brief: as §1
Kidney [31] = experiment: Biodistribution in CD1 mouse kidney at 200 to 300 kBq, iv measured at 60 mins by gamma counting analysis in presence of SSR180711; assay type: ADME, organism-based; conditions: in vivo, 1 h; method in brief: as §3

Q: For O=C(Oc1ccc(Br)cc1)N1CCN2CCC1CC2 [SSR180711], which Drug uptake (Heart [1]) is on record?
A: 1.84 % ID/g

Q: And the Drug uptake (Mus musculus [2])?
A: 4.61 % ID/g

Q: What about the Drug uptake (Zone of skin [3]) of the same compound?
A: 1.4 % ID/g

Q: And the Drug uptake (Femur [4])?
A: 1.43 % ID/g

Q: What about the Drug uptake (Heart [5]) of the same compound?
A: 3.35 % ID/g

Q: What about the Drug uptake (Brain) of the same compound?
A: 0.24 % ID/g

Q: What about the Drug uptake (Mus musculus [6]) of the same compound?
A: 5.78 % ID/g

Q: And the Drug uptake (Urinary bladder [7])?
A: 2.08 % ID/g

Q: What about the Drug uptake [8] of the same compound?
A: 123 % ID/g

Q: And the Drug uptake (Mus musculus [9])?
A: 3.01 % ID/g

Q: What about the Drug uptake (Spleen [10]) of the same compound?
A: 8.23 % ID/g

Q: And the Drug uptake (Kidney [11])?
A: 10.4 % ID/g

Q: What about the Drug uptake (Liver [12]) of the same compound?
A: 6.29 % ID/g

Q: And the Drug uptake (Spleen [13])?
A: 7.53 % ID/g

Q: What about the Drug uptake (Urinary bladder [14]) of the same compound?
A: 1.88 % ID/g

Q: What about the Drug uptake (Zone of skin [15]) of the same compound?
A: 1.94 % ID/g

Q: What about the Drug uptake (Mus musculus [16]) of the same compound?
A: 15.9 % ID/g

Q: And the Drug uptake (Mus musculus [17])?
A: 3.44 % ID/g

Q: And the Drug uptake (Muscle tissue)?
A: 1.26 % ID/g

Q: And the Drug uptake (Lung [18])?
A: 8.48 % ID/g

Q: And the Drug uptake (Liver [19])?
A: 7.79 % ID/g

Q: What about the Drug uptake (Liver [20]) of the same compound?
A: 9.39 % ID/g

Q: And the Drug uptake (Spleen [21])?
A: 7.5 % ID/g

Q: And the Drug uptake (Lung [22])?
A: 10.8 % ID/g

Q: And the Drug uptake (Pancreas [23])?
A: 2.96 % ID/g

Q: What about the Drug uptake (Mus musculus [24]) of the same compound?
A: 1.36 % ID/g

Q: What about the Drug uptake (Liver [25]) of the same compound?
A: 8.51 % ID/g

Q: And the Drug uptake (Femur [26])?
A: 1.45 % ID/g

Q: What about the Drug uptake [27] of the same compound?
A: 152 % ID/g

Q: What about the Drug uptake (Pancreas [28]) of the same compound?
A: 4.2 % ID/g

Q: And the Drug uptake (Mus musculus [29])?
A: 5.02 % ID/g

Q: What about the Drug uptake (Kidney [30]) of the same compound?
A: 10.6 % ID/g

Q: What about the Drug uptake (Kidney [31]) of the same compound?
A: 10.5 % ID/g
